# Laboratory results reported in ChEMBL document CHEMBL3608246, “Novel benzidine and diaminofluorene prolinamide derivatives as potent hepatitis C virus NS5A inhibitors” (Eur J Med Chem, 2015).
# Activity calls are given as the source filed them. The calls are words filed in the database; no cut-off is given here.
# Key:
# [1] = Half life in Sprague-Dawley rat at 10 mg/kg, po by LC/MS/MS method; type: ADME, organism-based; conditions: in vivo
# Outline: (§1)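 Sprague-Dawley rats, 2 male and 1 female per compound per route, parallel design. Vehicle 5% DMSO, 10% solutol, 85% HPBCD; IV 5 mg/kg bolus via tail vein, oral 10 mg/kg. Blood into K2-EDTA tubes at several time points, centrifuged, plasma analysed by LC/MS/MS; non-compartmental analysis.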
# hERG (KCNH2) = hERG (KCNH2) (Homo sapiens, UniProt Q12809); assay: Inhibition of human ERG at 10 uM by fluorescence polarization assay based ligand binding assay
# Chain of hERG (KCNH2) (Q12809 whole entry): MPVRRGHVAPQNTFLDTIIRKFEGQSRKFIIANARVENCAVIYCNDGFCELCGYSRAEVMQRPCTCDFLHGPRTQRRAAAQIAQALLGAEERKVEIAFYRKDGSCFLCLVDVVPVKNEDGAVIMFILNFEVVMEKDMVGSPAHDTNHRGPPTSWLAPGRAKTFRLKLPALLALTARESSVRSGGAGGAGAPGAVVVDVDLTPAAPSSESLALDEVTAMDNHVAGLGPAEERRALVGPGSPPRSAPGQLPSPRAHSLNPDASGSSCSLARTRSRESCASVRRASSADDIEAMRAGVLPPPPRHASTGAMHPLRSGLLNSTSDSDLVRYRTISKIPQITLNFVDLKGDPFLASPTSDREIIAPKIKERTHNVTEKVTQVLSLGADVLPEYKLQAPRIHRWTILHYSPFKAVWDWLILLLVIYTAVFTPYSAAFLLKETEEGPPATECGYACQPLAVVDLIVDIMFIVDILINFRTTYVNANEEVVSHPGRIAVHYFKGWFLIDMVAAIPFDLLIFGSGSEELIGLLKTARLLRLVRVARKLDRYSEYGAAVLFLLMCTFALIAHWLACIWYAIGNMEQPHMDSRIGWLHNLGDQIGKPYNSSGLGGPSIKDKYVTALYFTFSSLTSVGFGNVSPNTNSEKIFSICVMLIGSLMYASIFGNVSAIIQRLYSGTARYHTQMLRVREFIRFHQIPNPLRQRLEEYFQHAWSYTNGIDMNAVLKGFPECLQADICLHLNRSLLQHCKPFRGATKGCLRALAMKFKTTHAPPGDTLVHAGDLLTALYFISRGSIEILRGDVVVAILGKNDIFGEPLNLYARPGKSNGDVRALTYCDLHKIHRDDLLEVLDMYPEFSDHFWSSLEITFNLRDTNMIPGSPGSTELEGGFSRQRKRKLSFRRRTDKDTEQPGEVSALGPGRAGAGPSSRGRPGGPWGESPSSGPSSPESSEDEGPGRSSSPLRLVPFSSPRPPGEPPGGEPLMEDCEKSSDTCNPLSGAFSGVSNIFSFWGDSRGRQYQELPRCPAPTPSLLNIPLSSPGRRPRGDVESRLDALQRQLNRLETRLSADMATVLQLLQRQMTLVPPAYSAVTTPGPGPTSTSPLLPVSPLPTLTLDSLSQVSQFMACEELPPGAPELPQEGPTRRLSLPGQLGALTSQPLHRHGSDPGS
# Salmonella typhimurium [2] = assay: Genotoxicity in Salmonella typhimurium TA100 assessed as induction of revertant colonies at 200 ug/plate in presence of S9 mix by Ames test relative untreated control; type: toxicity, organism-based; conditions: salmonella enterica subsp. enterica serovar typhimurium
# Outline: (§2)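 Ames test, Maron's method, histidine-requiring S. typhimurium TA98 and TA100, with and without S-9 mix; 200 µg/plate, vehicle and positive controls. Revertant colonies counted in triplicate (mean ± SD, n = 3); factor = treated/vehicle-control colonies; positive if ≥2-fold over vehicle.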
# Hepatitis C virus [3] = assay: Antiviral activity against HCV genotype 2a JFH5a infected in human Huh7.5.1 cells transfected with JFH5a-Rluc-ad34 assessed as reduction in virus proliferation by luciferase reporter gene assay; type: functional, cell-based, Hepacivirus hominis, Huh-7; conditions: Hepatitis C virus, genotype 2a JFH5a, Huh-7
# [4] = Cytotoxicity against mouse NIH/3T3 cells by WST dye based CCK8 assay; type: cell-based; conditions: NIH3T3
# Outline: (§3)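 CCK-8 survival assay: WST-8 tetrazolium reduced by cellular dehydrogenases to orange formazan, giving living-cell count; compounds tested up to 100 µM maximum.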
# [5] = Cytotoxicity against human Huh7.5.1 cells; type: cell-based, Huh-7
# Cytochrome P450 2D6 = Cytochrome P450 2D6 (Homo sapiens, UniProt P10635); assay: Inhibition of human CYP2D6 by luminometry; type: ADME
# Chain of Cytochrome P450 2D6 (P10635 whole entry): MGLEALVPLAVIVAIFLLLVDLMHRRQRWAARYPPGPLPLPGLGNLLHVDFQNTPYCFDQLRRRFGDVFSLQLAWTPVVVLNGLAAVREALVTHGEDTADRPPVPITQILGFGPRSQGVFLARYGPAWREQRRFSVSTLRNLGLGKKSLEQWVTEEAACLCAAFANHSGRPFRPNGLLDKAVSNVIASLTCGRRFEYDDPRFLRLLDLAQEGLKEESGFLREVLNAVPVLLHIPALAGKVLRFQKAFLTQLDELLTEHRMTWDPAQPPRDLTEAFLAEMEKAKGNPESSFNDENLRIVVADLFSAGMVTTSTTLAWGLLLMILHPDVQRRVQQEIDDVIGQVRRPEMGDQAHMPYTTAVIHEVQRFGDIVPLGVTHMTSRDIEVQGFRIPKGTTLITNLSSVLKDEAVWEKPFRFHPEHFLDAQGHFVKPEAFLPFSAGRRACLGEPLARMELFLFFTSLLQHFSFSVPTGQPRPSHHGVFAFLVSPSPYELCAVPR
# Outline: (§4)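 Human CYP1A2, 2C9, 2C19, 2D6 and 3A4 inhibition by P450-Glo luminescent assay per kit protocol; compounds at 100, 50, 10, 5, 1, 0.1 and 0.01 µM; luminometer read-out.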
# [6] = Half life in Sprague-Dawley rat at 5 mg/kg, iv by LC/MS/MS method; type: ADME, organism-based; conditions: in vivo; outline: as §1
# Cytochrome P450 3A4 = Cytochrome P450 3A4 (Homo sapiens, UniProt P08684); assay: Inhibition of human CYP3A4 by luminometry; type: ADME; outline: as §4
# Chain of Cytochrome P450 3A4 (P08684 whole entry): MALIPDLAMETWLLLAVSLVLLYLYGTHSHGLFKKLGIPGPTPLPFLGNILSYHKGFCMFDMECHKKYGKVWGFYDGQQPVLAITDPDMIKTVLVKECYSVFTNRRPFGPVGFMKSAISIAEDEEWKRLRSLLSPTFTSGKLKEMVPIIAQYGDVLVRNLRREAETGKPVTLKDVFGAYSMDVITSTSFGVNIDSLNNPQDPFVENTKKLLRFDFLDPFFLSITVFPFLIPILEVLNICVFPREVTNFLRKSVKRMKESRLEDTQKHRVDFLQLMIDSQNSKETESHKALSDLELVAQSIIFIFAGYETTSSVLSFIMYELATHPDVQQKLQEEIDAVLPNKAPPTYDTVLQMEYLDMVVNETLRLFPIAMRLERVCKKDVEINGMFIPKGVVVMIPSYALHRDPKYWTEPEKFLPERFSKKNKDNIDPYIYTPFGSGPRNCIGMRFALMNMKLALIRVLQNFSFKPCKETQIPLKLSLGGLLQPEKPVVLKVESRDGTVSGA
# L929 = assay: Cytotoxicity against mouse L929 cells by WST dye based CCK8 assay; type: cell-based; outline: as §3
# Salmonella typhimurium [7] = assay: Genotoxicity in Salmonella typhimurium TA98 assessed as induction of revertant colonies at 200 ug/plate in presence of S9 mix by Ames test relative untreated control; type: toxicity, organism-based; conditions: salmonella enterica subsp. enterica serovar typhimurium; outline: as §2
# HFL1 = assay: Cytotoxicity against human HFL1 cells by WST dye based CCK8 assay; type: cell-based; outline: as §3
# Salmonella typhimurium [8] = assay: Genotoxicity in Salmonella typhimurium TA98 assessed as induction of revertant colonies at 200 ug/plate in absence of S9 mix by Ames test relative untreated control; type: toxicity, organism-based; conditions: salmonella enterica subsp. enterica serovar typhimurium; outline: as §2
# Hepatitis C virus [9] = assay: Antiviral activity against HCV genotype 1b NK/R2AN infected in human Huh7.5.1 cells assessed as reduction in virus replication by luciferase reporter gene assay; type: functional, organism-based, Hepacivirus hominis, subtype 1b NK/R2AN, Huh-7; conditions: Hepatitis C virus, subtype 1b NK/R2AN, Huh-7
# Cytochrome P450 2C9 = Cytochrome P450 2C9 (Homo sapiens, UniProt P11712); assay: Inhibition of human CYP2C9 by luminometry; type: ADME; outline: as §4
# Chain of Cytochrome P450 2C9 (P11712 whole entry): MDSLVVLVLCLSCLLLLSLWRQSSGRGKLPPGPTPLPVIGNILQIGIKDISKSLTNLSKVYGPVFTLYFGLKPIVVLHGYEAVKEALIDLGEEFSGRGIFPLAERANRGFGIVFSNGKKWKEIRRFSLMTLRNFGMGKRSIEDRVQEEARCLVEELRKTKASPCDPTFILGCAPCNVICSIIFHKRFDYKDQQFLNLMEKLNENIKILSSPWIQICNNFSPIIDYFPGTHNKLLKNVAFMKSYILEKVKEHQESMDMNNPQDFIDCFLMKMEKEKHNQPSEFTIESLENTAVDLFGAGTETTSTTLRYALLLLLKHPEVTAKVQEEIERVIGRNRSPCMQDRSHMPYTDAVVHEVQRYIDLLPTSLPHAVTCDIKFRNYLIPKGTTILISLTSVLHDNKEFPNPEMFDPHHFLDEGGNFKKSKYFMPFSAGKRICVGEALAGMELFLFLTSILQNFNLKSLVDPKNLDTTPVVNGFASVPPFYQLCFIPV
# Cytochrome P450 2C19 = Cytochrome P450 2C19 (Homo sapiens, UniProt P33261); assay: Inhibition of human CYP2C19 by luminometry; type: ADME; outline: as §4
# Chain of Cytochrome P450 2C19 (P33261 whole entry): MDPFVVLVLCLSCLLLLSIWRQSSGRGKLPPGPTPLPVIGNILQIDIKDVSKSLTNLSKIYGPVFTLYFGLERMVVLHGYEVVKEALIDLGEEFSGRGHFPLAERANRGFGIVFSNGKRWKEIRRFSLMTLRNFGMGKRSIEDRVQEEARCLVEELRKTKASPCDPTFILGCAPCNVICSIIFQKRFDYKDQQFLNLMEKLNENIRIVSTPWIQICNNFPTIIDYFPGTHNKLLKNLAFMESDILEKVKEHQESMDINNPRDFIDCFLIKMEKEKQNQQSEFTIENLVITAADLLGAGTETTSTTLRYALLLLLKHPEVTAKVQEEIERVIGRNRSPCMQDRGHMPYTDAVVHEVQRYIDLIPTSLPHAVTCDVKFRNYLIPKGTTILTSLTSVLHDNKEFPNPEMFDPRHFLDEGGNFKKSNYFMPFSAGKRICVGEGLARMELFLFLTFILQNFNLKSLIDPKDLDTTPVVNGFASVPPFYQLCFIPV
# Hepatitis C virus [10] = assay: Antiviral activity against HCV genotype 1b NK/R2AN infected in human Huh7.5.1 cells expressing NS5A Y93H mutant assessed as reduction in virus replication at 100 pM to 1 uM by luciferase reporter gene assay; type: functional, organism-based; conditions: Hepacivirus hominis, subtype 1b NK/R2AN, Huh-7
# Outline: (§5)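 Daclatasvir-resistant NS5A mutant RNAs were transcribed in vitro and electroporated into Huh7.5.1 cells grown in 12-well plates. At 4 h post-transfection, medium was replaced with DMEM containing serially diluted compounds. Cells were harvested 3 days later and Renilla luciferase activity was measured and normalized to mock-treated cells.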
# Cytochrome P450 1A2 = target: T1, Cytochrome P450 1A2 (Homo sapiens, UniProt P05177); assay: Inhibition of human CYP1A2 by luminometry; type: ADME; outline: as §4
# T1 sequence (P05177 whole entry): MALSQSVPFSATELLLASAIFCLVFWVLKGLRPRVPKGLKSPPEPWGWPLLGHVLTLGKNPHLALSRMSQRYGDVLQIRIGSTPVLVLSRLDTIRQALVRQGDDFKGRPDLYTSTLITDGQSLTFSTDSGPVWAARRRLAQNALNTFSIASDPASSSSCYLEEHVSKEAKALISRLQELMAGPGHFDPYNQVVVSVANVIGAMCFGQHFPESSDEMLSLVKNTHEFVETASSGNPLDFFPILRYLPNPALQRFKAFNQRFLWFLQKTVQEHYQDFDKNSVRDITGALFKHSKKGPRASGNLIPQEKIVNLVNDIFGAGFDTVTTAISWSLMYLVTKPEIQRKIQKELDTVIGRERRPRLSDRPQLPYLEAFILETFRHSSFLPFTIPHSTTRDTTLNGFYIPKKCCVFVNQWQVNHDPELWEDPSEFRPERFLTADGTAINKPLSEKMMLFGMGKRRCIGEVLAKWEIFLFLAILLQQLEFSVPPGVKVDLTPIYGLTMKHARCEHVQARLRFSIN
# Hepatitis C virus [11] = assay: Antiviral activity against HCV genotype 1b NK/R2AN infected in human Huh7.5.1 cells expressing NS5A L31V mutant assessed as reduction in virus replication at 100 pM to 1 uM by luciferase reporter gene assay; type: functional, organism-based; conditions: Hepacivirus hominis, subtype 1b NK/R2AN, Huh-7; outline: as §5
# Vero = assay: Cytotoxicity against African green monkey Vero cells by WST dye based CCK8 assay; type: cell-based; conditions: Chlorocebus sabaeus; outline: as §3
# [12] = Cytotoxicity against CHOK1 cells by WST dye based CCK8 assay; type: cell-based; conditions: Cricetulus griseus, CHO-K1; outline: as §3
# [13] = Oral bioavailability in Sprague-Dawley rat at 10 mg/kg by LC/MS/MS method; type: ADME, organism-based; conditions: in vivo; outline: as §1
# [14] = Stability in human liver microsomes assessed as compound remaining at 1 uM after 0.5 hrs by LC-MS/MS method; type: ADME; conditions: read-out: Stability
# Outline: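 Pooled human liver microsomal fraction with β-NADPH, compound at 1 µM, incubated over 30 min; remaining compound in supernatant quantified by LC-MS/MS.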
# Salmonella typhimurium [15] = assay: Genotoxicity in Salmonella typhimurium TA100 assessed as induction of revertant colonies at 200 ug/plate in absence of S9 mix by Ames test relative untreated control; type: toxicity, organism-based; conditions: salmonella enterica subsp. enterica serovar typhimurium; outline: as §2
smiles,measurement,setting,value
COC(=O)N[C@@H](C(=O)N1CCC[C@H]1C(=O)Nc1ccc2c(c1)C(F)(F)c1cc(NC(=O)[C@@H]3CCCN3C(=O)[C@H](NC(=O)OC)c3ccccc3)ccc1-2)c1ccccc1,half-life,[1],101 min
same,inhibition at 10 µM,hERG (KCNH2),39.1%
same,fold change (FC),Salmonella typhimurium [2],0.9
same,EC50,Hepatitis C virus [3],0.059 nM
same,IC50,[4],> 100 µM
same,CC50,[5],> 25 µM
same,EC50,Cytochrome P450 2D6,> 100 µM
same,half-life,[6],54 min
same,EC50,Cytochrome P450 3A4,976 nM
same,IC50,L929,> 100 µM
same,fold change (FC),Salmonella typhimurium [7],1.1
same,IC50,HFL1,> 100 µM
same,fold change (FC),Salmonella typhimurium [8],1.3
same,EC50,Hepatitis C virus [9],3 pM
same,EC50,Cytochrome P450 2C9,277 nM
same,EC50,Cytochrome P450 2C19,13.9 µM
same,inhibition,Hepatitis C virus [10],Active
same,EC50,Cytochrome P450 1A2,> 100 µM
same,inhibition,Hepatitis C virus [11],Active
same,IC50,Vero,> 100 µM
same,IC50,[12],> 100 µM
same,bioavailability,[13],7.6%
same,"remaining at 0.5 h, 1 µM",[14],92%
same,fold change (FC),Salmonella typhimurium [15],0.9
